Consider two compounds from ChEMBL document CHEMBL1123302, “Antagonists of substance P. Further modifications of substance P antagonists obtained by replacing either positions 7, 9 or 7, 8 and 11 of SP with D-amino acid residues” (J Med Chem, 1986).

pIC50: −log10 of the molar value. Some results are limits rather than exact numbers.

In experiment [1] the target is Substance-P receptor (Cavia porcellus) (UniProt P30547). The experiment in a line: Antagonistic activity against Substance P(6-11) receptor in guinea pig ileum at concentration of 1 uM. Format: functional, tissue-based. In outline: (§1)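 Distal ileum from Dunkin-Hartley guinea pigs (300-350 g, both sexes), held in a 5-mL bath of Krebs solution at 37 °C gassed with 95% O2/5% CO2. Agonist dose-response curves ran on a 3-min cycle with 1-min contact, then washout. Dose ratio = agonist EC50 with antagonist / EC50 alone. At least two preparations per compound; ratios below two were taken as insignificant.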

For experiment [2], the target named is Substance-P receptor (Rattus norvegicus) (UniProt P14600). The experiment in a line: Antagonistic activity against Substance P(6-11) receptor in rat spinal cord at concentration of 21 uM.
For experiment [3], the target named is Metabotropic glutamate receptor 3 (Rattus norvegicus) (UniProt P31422). Put plainly: Antagonistic activity against Glutamate receptor in rat spinal cord at concentration of 21 uM. Format: functional, tissue-based. In outline: (§2)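 Neonatal rat spinal cord, hemisected sagittally, superfused at 1 mL/min with oxygenated Krebs-Henseleit medium containing 0.5% urethane at room temperature. Agonists were given in 2-mL doses in the superfusate. Antagonist was superfused continuously for at least 15 min before agonist retesting. Read-out was ventral root depolarization (DC potential, ventral root vs cord body), measured as amplitude and area of response.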

Experiment [4] deals with Substance-P receptor (Rattus norvegicus) (UniProt P14600). Put plainly: Antagonistic activity against Substance P receptor in rat spinal cord at concentration of 21 uM.
Experiment [5] has the same target. Put plainly: Antagonistic activity against Substance P(6-11) receptor in rat spinal cord at concentration of 43 uM.
Experiment [6] concerns the target T1, Substance-P receptor (Rattus norvegicus, UniProt P14600). Put plainly: Compound was evaluated for the histamine releasing activity of the Substance P from isolated rat peritoneal mast cells using the procedure of Fretwell et al. The class given is functional, cell-based. In outline:
(§3)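 Histamine release from isolated rat peritoneal mast cells, method of Fretwell et al. Dose-response curves were built over a range of concentrations, and EC50 values were calculated from the curves.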

The target in experiment [7] is Substance-P receptor (Cavia porcellus) (UniProt P30547). The experiment in a line: Antagonistic activity against Substance P receptor in guinea pig ileum at concentration of 1 uM. Format: functional, tissue-based. In outline: as §1
Experiment [8] deals with Substance-P receptor (Rattus norvegicus) (UniProt P14600). Put plainly: Antagonistic activity against Substance P receptor in rat spinal cord at concentration of 43 uM.
Experiment [9] has as its target Substance-P receptor (Cavia porcellus) (UniProt P30547). The experiment in a line: Antagonistic activity against Substance P receptor in guinea pig ileum at concentration of 4.5 uM. Format: functional, tissue-based. In outline:
as §1

Experiment [10] has the same target. The experiment in a line: Antagonistic activity against Substance P(6-11) receptor in guinea pig ileum at concentration of 4.5 uM. Format: functional, tissue-based. The method in brief:
as §1

The target is the same in experiment [11]. Put plainly: In vitro inhibition of substance P (6-11) hexapeptide induced contractions of the guinea pig ileum at 10 uM. The class given is tissue-based. In outline:
(§4)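 Agonist (SP or SP(6-11)-hexapeptide) dose-response curves on a 3-min cycle with 1-min contact, then washout. Dose ratio = agonist EC50 with antagonist / EC50 alone. At least two preparations per compound; ratios below 2 taken as insignificant.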

For experiment [12], the target named is Metabotropic glutamate receptor 3 (Rattus norvegicus) (UniProt P31422). Put plainly: Antagonistic activity against Glutamate receptor in rat spinal cord at concentration of 5 uM. The class given is functional, tissue-based. The method in brief:
as §2

Experiment [13] deals with Substance-P receptor (Cavia porcellus) (UniProt P30547). Put plainly: In vitro inhibition of substance P induced contractions of the guinea pig ileum at 10 uM. Format: tissue-based. The method in brief:
as §4

The test system of experiment [14] is muscarinic acetylcholine receptor (Rattus norvegicus). The experiment in a line: Antagonistic activity against Carbachol receptor in rat spinal cord at concentration of 10 uM.
Experiment [15] has as its target Substance-P receptor (Rattus norvegicus) (UniProt P14600). The experiment in a line: Antagonistic activity against Substance P receptor in rat spinal cord at concentration of 10 uM.
Experiment [16] shares this target. The experiment in a line: Antagonistic activity against Substance P(6-11) receptor in rat spinal cord at concentration of 10 uM.
Experiment [17] has as its target T1, Substance-P receptor. Put plainly: Histamine releasing activity of Substance P from isolated rat peritoneal mast cells. The class given is functional. The method in brief:
as §3

For experiment [18], the target named is Substance-P receptor (Cavia porcellus) (UniProt P30547). The experiment in a line: In vitro inhibition of substance P (6-11) hexapeptide induced contractions of the guinea pig ileum at 5 uM. Format: tissue-based. In outline: as §4
A short description of experiment [19]: Antagonistic activity against Glutamate receptor in rat spinal cord at concentration of 50 uM.
The target in experiment [20] is Substance-P receptor (Rattus norvegicus) (UniProt P14600). Put plainly: Antagonistic activity against Substance P receptor in rat spinal cord at concentration of 5 uM.
The target of experiment [21] is Metabotropic glutamate receptor 3 (Rattus norvegicus) (UniProt P31422). Put plainly: Antagonistic activity against Glutamate receptor in rat spinal cord at concentration of 10 uM. Format: functional, tissue-based. The method in brief: as §2
For experiment [22], the target named is Substance-P receptor (Cavia porcellus) (UniProt P30547). Put plainly: In vitro inhibition of substance P induced contractions of the guinea pig ileum at 5 uM. The class given is tissue-based. In outline: as §4
Experiment [23] deals with Substance-P receptor (Rattus norvegicus) (UniProt P14600). The experiment in a line: Antagonistic activity against Substance P(6-11) receptor in rat spinal cord at concentration of 5 uM.
The target is the same in experiment [24]. Put plainly: Antagonistic activity against Substance P(6-11) receptor in rat spinal cord at concentration of 50 uM.
Experiment [25] has as its system muscarinic acetylcholine receptor (Rattus norvegicus). Put plainly: Antagonistic activity against Carbachol receptor in rat spinal cord at concentration of 5 uM.
Experiment [26] concerns the target Substance-P receptor (Rattus norvegicus) (UniProt P14600). Put plainly: Antagonistic activity against Substance P receptor in rat spinal cord at concentration of 50 uM.

Substance-P receptor (Cavia porcellus), sequence (P30547 whole entry): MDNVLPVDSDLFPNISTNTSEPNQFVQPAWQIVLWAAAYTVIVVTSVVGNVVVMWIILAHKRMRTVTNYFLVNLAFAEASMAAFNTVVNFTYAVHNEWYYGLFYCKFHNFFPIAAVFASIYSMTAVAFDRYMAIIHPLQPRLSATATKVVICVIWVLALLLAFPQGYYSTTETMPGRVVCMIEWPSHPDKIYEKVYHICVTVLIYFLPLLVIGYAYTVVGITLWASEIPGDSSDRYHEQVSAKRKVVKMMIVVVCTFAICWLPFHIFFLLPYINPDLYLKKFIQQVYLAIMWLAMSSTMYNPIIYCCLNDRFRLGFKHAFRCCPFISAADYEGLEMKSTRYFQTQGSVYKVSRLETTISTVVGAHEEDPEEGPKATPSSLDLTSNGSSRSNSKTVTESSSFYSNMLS
Substance-P receptor (Rattus norvegicus), sequence (P14600 whole entry, looked up, the tested form may be a part): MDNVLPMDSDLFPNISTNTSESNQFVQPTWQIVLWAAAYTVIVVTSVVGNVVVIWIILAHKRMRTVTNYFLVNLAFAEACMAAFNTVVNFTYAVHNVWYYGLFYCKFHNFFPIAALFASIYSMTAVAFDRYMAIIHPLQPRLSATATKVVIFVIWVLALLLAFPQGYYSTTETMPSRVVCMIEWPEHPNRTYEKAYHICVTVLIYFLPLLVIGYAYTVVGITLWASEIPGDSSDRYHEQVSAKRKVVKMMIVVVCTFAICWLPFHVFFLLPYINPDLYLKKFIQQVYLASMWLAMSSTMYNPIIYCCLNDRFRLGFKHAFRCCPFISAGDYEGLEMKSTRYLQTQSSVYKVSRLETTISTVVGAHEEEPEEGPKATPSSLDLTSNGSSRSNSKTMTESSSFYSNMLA
Metabotropic glutamate receptor 3 (Rattus norvegicus), sequence (P31422 23-879 limits assumed): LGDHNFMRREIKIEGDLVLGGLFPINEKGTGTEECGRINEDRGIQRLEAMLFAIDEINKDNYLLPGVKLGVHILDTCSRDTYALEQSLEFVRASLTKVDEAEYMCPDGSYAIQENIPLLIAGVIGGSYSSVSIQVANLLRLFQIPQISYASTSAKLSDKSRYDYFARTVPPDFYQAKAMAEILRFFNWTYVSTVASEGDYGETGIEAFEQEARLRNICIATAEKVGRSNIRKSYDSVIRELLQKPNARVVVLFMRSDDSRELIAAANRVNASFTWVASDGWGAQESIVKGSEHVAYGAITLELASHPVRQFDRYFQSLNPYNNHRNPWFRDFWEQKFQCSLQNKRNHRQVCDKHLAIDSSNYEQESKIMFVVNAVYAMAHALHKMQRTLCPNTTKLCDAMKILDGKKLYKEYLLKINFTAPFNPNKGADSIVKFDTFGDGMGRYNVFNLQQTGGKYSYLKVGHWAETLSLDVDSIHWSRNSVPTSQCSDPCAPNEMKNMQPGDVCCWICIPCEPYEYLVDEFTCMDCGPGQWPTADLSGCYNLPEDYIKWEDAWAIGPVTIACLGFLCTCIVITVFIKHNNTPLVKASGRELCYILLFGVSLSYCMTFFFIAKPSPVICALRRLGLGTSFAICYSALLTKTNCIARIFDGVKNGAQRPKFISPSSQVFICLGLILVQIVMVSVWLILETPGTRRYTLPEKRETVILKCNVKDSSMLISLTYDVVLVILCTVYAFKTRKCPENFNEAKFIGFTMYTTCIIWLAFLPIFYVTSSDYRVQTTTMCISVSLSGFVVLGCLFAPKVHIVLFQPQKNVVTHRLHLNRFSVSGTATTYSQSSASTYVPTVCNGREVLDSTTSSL
T1 sequence (P14600 whole entry): as the sequence (P14600 whole entry, looked up, the tested form may be a part) above

For `COC(=O)[C@H](CCSC)NC(=O)[C@H](CC(C)C)NC(=O)[C@@H](Cc1c[nH]c2ccccc12)NC(=O)[C@H](Cc1ccccc1)NC(=O)[C@@H](Cc1ccccc1)NC(=O)[C@H](CCCCNC(=O)OCc1ccccc1)NC(=O)[C@H](CC(N)=O)NC(=O)[C@@H]1CCCN1C(=O)[C@H](CCCCNC(=O)OCc1ccccc1)NC(=O)[C@@H]1CCCN1C(=O)[C@H](CCCN=C(N)N)NC(=O)OCc1ccccc1`, the Activity in experiment [1] is 9.3 dose ratio; in experiment [7], 5 dose ratio; in experiment [9], 11.4 dose ratio; in experiment [10], 10.8 dose ratio. Besides, the Change in amplitude response in [2] was -44%; in [3], -15%; in experiment [4], 17%; in [5], -54%; in experiment [8] it was 0%. This compound also had a pIC50 against Substance-P receptor [6] of less than 3.30.

As to `COC(=O)[C@H](CCSC)NC(=O)[C@H](CC(C)C)NC(=O)[C@@H](Cc1c[nH]c2ccccc12)NC(=O)[C@H](Cc1ccccc1)NC(=O)[C@@H](Cc1ccccc1)NC(=O)[C@H](CCCN=C(N)N)NC(=O)[C@H](CC(N)=O)NC(=O)C1CCCN1C(=O)[C@H](CCCCNC(=O)OCc1ccccc1)NC(=O)C1CCCN1C(=O)[C@H](CCCN=C(N)N)NC(=O)OCc1ccccc1` (stereo in doubt), the Activity stood at 11.1 dose ratio in experiment [11], 31.1 dose ratio in [13], 3.2 dose ratio in [18] and 14 dose ratio in experiment [22]. For the same compound, the Change in amplitude response in [12] was -3%; in experiment [14], -51%; in [15] it was 3%; in [16], -75%; in [19] it was 20%; in experiment [20] it was -29%. Further, the Change in amplitude response is -1% in [21]; -73% in experiment [23]; -85% in experiment [24]; -52% in experiment [25]; -37% in experiment [26]. For the same compound, the negative logarithm of the IC50 (pIC50) against Substance-P receptor [17] was 6.22.

Broadly, the pIC50 is the IC50 on a negative log10 scale, so that one unit is a factor of ten. A higher pIC50 goes with a low IC50.
